Active and inactive are the calls of the source. The calls are words filed in the database; no cut-off is given here.
Legend:
HFL1 [1] = assay: Antiproliferative activity against human HFL1 cells assessed as reduction in cell proliferation measured after 24 hrs by CCK-8 assay; assay type: functional, cell-based; conditions: HFL1, 24 h
Procedure, shortened: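 Human fetal lung fibroblasts (HFL-1); growth inhibition quantified with CCK-8; IC50 averaged from 3 experiments, each in duplicate.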

[2] = Half life in Sprague-Dawley rat model of bleomycin-induced pulmonary fibrosis at 2 mg/kg, iv by LC-MS/MS analysis; assay type: ADME, organism-based; conditions: in vivo
Procedure, shortened: (§1)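 Male Sprague-Dawley rats with induced pulmonary fibrosis; single i.v. (2.0 mg kg⁻¹) or p.o. (5.0 mg kg⁻¹) administration. Plasma samples stored at −70 °C; the supernatant was analysed by LC-MS/MS for PK parameters.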

[3] = AUClast in Sprague-Dawley rat model of bleomycin-induced pulmonary fibrosis at 2 mg/kg, iv by LC-MS/MS analysis; assay type: ADME, organism-based; design: time 0 - last, dose 2 mg/kg, route iv; conditions: in vivo; procedure, shortened: as §1
[4] = AUC(infinity) in Sprague-Dawley rat model of bleomycin-induced pulmonary fibrosis at 2 mg/kg, iv by LC-MS/MS analysis; assay type: ADME, organism-based; design: time infinity, dose 2 mg/kg, route iv; conditions: in vivo; procedure, shortened: as §1
[5] = Clearance in Sprague-Dawley rat model of bleomycin-induced pulmonary fibrosis at 2 mg/kg, iv by LC-MS/MS analysis; assay type: ADME, organism-based; conditions: in vivo; procedure, shortened: as §1
[6] = Half life in Sprague-Dawley rat model of bleomycin-induced pulmonary fibrosis at 5 mg/kg, po by LC-MS/MS analysis; assay type: ADME, organism-based; conditions: in vivo; procedure, shortened: as §1
[7] = AUClast in Sprague-Dawley rat model of bleomycin-induced pulmonary fibrosis at 5 mg/kg, po by LC-MS/MS analysis; assay type: ADME, organism-based; design: time 0 - last, dose 5 mg/kg, route po; conditions: in vivo; procedure, shortened: as §1
[8] = AUC(infinity) in Sprague-Dawley rat model of bleomycin-induced pulmonary fibrosis at 5 mg/kg, po by LC-MS/MS analysis; assay type: ADME, organism-based; design: time infinity, dose 5 mg/kg, route po; conditions: in vivo; procedure, shortened: as §1
HFL1 [9] = assay: Antifibrotic activity in TGF-beta1-induced HFL1 cell injury assessed as alpha-SMA expression at 3 mM measured after 48 hrs by Western blot analysis (reference value: 100%); assay type: functional, Homo sapiens
Procedure, shortened: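 HFL-1 cells stimulated with TGF-β1; α-SMA protein detected by Western blot with anti-α-SMA antibody, normalised to tubulin; mean of n = 3.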

HFL1 [10] = assay: Antifibrotic activity in TGF-beta1-induced HFL1 cell injury assessed as down regulation of collagen 1 mRNA expression at 3 mM measured after 24 hrs by RT-PCR analysis; assay type: functional, cell-based; conditions: Homo sapiens
Procedure, shortened: (§2)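 TGF-β1-induced HFL-1 cells treated 24 h (test range 0.625–10 μM; comparator 3 mM); collagen 1 and collagen 3 mRNA measured by RT-PCR; mean of n = 3.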

HFL1 [11] = assay: Antifibrotic activity in TGF-beta1-induced HFL1 cell injury assessed as down regulation of collagen 3 mRNA expression at 3 mM measured after 24 hrs by RT-PCR analysis; assay type: functional, cell-based; conditions: Homo sapiens; procedure, shortened: as §2
[12] = Cmax in Sprague-Dawley rat model of bleomycin-induced pulmonary fibrosis at 2 mg/kg, iv by LC-MS/MS analysis; assay type: ADME, organism-based; design: dose 2 mg/kg, route iv; conditions: in vivo; procedure, shortened: as §1
[13] = Tmax in Sprague-Dawley rat model of bleomycin-induced pulmonary fibrosis at 10 mg/kg, po by LC-MS/MS analysis; assay type: ADME, organism-based; conditions: in vivo
[14] = Cmax in Sprague-Dawley rat model of bleomycin-induced pulmonary fibrosis at 10 mg/kg, po by LC-MS/MS analysis; assay type: ADME, organism-based; design: dose 10 mg/kg, route po; conditions: in vivo
[15] = Half life in Sprague-Dawley rat model of bleomycin-induced pulmonary fibrosis at 10 mg/kg, po by LC-MS/MS analysis; assay type: ADME, organism-based; conditions: in vivo
[16] = AUClast in Sprague-Dawley rat model of bleomycin-induced pulmonary fibrosis at 10 mg/kg, po by LC-MS/MS analysis; assay type: ADME, organism-based; design: time 0 - last, dose 10 mg/kg, route po; conditions: in vivo
[17] = AUC(infinity) in Sprague-Dawley rat model of bleomycin-induced pulmonary fibrosis at 10 mg/kg, po by LC-MS/MS analysis; assay type: ADME, organism-based; design: time infinity, dose 10 mg/kg, route po; conditions: in vivo
[18] = Oral bioavailability in Sprague-Dawley rat model of bleomycin-induced pulmonary fibrosis at 10 mg/kg by LC-MS/MS analysis; assay type: ADME, organism-based; conditions: in vivo
Rattus norvegicus = assay: Antifibrotic activity against bleomycin-induced pulmonary fibrosis in Sprague-Dawley rat assessed as reduction in lung histopathological changes at 100 mg/kg, po administered daily for 1 to 14 days starting from post bleomycin stimulation by H and E staining based assay; assay type: functional, organism-based; conditions: time 1-14 day
Procedure, shortened: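 Bleomycin-induced lung fibrosis in SD rats; oral dosing daily from day 1 for 14 days; saline for sham and bleomycin groups; comparator 100 mg kg⁻¹ d, test doses 2 and 6 mg kg⁻¹ d; lung pathology assessed by HE histology.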

[19] = Half life in Sprague-Dawley rat model of bleomycin-induced pulmonary fibrosis at 1 mg/kg, iv by LC-MS/MS analysis; assay type: ADME, organism-based; conditions: in vivo
[20] = AUClast in Sprague-Dawley rat model of bleomycin-induced pulmonary fibrosis at 1 mg/kg, iv by LC-MS/MS analysis; assay type: ADME, organism-based; design: time 0 - last, dose 1 mg/kg, route iv; conditions: in vivo
[21] = AUC(infinity) in Sprague-Dawley rat model of bleomycin-induced pulmonary fibrosis at 1 mg/kg, iv by LC-MS/MS analysis; assay type: ADME, organism-based; design: time infinity, dose 1 mg/kg, route iv; conditions: in vivo
[22] = Clearance in Sprague-Dawley rat model of bleomycin-induced pulmonary fibrosis at 1 mg/kg, iv by LC-MS/MS analysis; assay type: ADME, organism-based; conditions: in vivo
[23] = Tmax in Sprague-Dawley rat model of bleomycin-induced pulmonary fibrosis at 5 mg/kg, po by LC-MS/MS analysis; assay type: ADME, organism-based; conditions: in vivo
Procedure, shortened: (§3)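 Male Sprague-Dawley rats with induced pulmonary fibrosis were dosed 2.0 mg kg⁻¹ i.v. or 5.0 mg kg⁻¹ p.o. Plasma was stored at -70 °C, and the supernatant was analysed by LC-MS/MS.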

[24] = Cmax in Sprague-Dawley rat model of bleomycin-induced pulmonary fibrosis at 5 mg/kg, po by LC-MS/MS analysis; assay type: ADME, organism-based; design: dose 5 mg/kg, route po; conditions: in vivo; procedure, shortened: as §1
[25] = Oral bioavailability in Sprague-Dawley rat model of bleomycin-induced pulmonary fibrosis at 5 mg/kg by LC-MS/MS analysis; assay type: ADME, organism-based; conditions: in vivo; procedure, shortened: as §3

In the case of `Cc1cc(=O)n(-c2ccc(N3CCC(COc4cccc(F)c4)CC3)c(Cl)c2)c(C)n1`, the IC50 (HFL1 [1]) is reported as 50 µM, the half-life [2] is reported as 6.73 h and the AUC(0-t) [3] is reported as 1.45 µg·h/mL. The AUC(0-inf) [4] was 3.26 µg·h/mL, the clearance [5] was 0.65 L/h/kg and the half-life [6] was 5.26 h. For the same molecule, the AUC(0-t) [7] was 1.55 µg·h/mL and the AUC(0-inf) [8] was 3.41 µg·h/mL.
In the case of `Cc1cc(=O)n(-c2ccc(N3CCC(Oc4cccc(F)c4)CC3)c(F)c2)c(C)n1`, the IC50 (HFL1 [1]) is reported as 110 µM.
Work on `Cc1cccc(CC2CCN(c3ccc(-n4c(C)nc(C)cc4=O)cc3F)CC2)c1` yielded an IC50 (HFL1 [1]) of 100 µM.
For `Cc1cc(=O)n(-c2ccc(N3CCC(Cc4cccc5ccccc45)CC3)c(F)c2)c(C)n1`, the IC50 (HFL1 [1]) was 60 µM, the half-life [2] was 5.27 h and the AUC(0-t) [3] was 1.11 µg·h/mL. For the same molecule, the AUC(0-inf) [4] was 1.13 µg·h/mL, the clearance [5] was 1.79 L/h/kg and the half-life [6] was 5.21 h. For the same molecule, the AUC(0-t) [7] was 1.56 µg·h/mL and the AUC(0-inf) [8] was 1.6 µg·h/mL.
`Cc1cc(=O)n(-c2ccc(N3CCC(Cc4cccc(F)c4)CC3)nc2)c(C)n1` gave an IC50 (HFL1 [1]) of 130 µM.
In the case of `Cc1cc(=O)n(-c2ccc(N3CCC(Cc4ccccc4Cl)CC3)c(Cl)c2)c(C)n1`, the IC50 (HFL1 [1]) is reported as 70 µM.
`Cc1ccc(=O)n(-c2ccccc2)c1` [PIRFENIDONE] gave an Activity (HFL1 [9]) of 83.71%, an IC50 (HFL1 [1]) of 9150 µM and a half-life [2] of 0.4 h. It also gave an AUC(0-t) [3] of 0.649 µg·h/mL, an AUC(0-inf) [4] of 0.65 µg·h/mL and a clearance [5] of 3.2 L/h/kg. For the same molecule, the Activity (HFL1 [10]) was “Active”, the Activity (HFL1 [11]) was “Active” and the Cmax [12] was 1.01 µg/mL. It also gave a Tmax [13] of 0.3 h, a Cmax [14] of 5.07 µg/mL and a half-life [15] of 0.4 h. For the same molecule, the AUC(0-t) [16] was 3.46 µg·h/mL, the AUC(0-inf) [17] was 3.46 µg·h/mL and the bioavailability [18] was 107%. The Activity (Rattus norvegicus) was “Active”.
With `Cc1cc(=O)n(-c2ccc(N3CCC(Cc4ccc5ccccc5c4)CC3)c(Cl)c2)c(C)n1` the IC50 (HFL1 [1]) was 90 µM.
Work on `Cc1cc(=O)n(-c2ccc(N3CCC(Cc4cccc(C(F)(F)F)c4)CC3)c(Cl)c2)c(C)n1` yielded an IC50 (HFL1 [1]) of 60 µM, a half-life [2] of 13.5 h and an AUC(0-t) [3] of 2.46 µg·h/mL. For the same molecule, the AUC(0-inf) [4] was 3.22 µg·h/mL, the clearance [5] was 0.62 L/h/kg and the half-life [6] was 11.8 h. For the same molecule, the AUC(0-t) [7] was 5.18 µg·h/mL and the AUC(0-inf) [8] was 7.08 µg·h/mL.
Work on `Cc1cc(=O)n(-c2ccc(N3CCC(Cc4cc(F)c(F)c(F)c4)CC3)c(Cl)c2)c(C)n1` yielded an IC50 (HFL1 [1]) of 60 µM, a half-life [2] of 8.2 h and an AUC(0-t) [3] of 2.19 µg·h/mL. It also gave an AUC(0-inf) [4] of 2.4 µg·h/mL, a clearance [5] of 0.83 L/h/kg and a half-life [6] of 8.41 h. For the same molecule, the AUC(0-t) [7] was 5.69 µg·h/mL and the AUC(0-inf) [8] was 6.36 µg·h/mL.
`Cc1cc(=O)n(-c2cnc(N3CCC(Cc4cccc(F)c4)CC3)c(Cl)c2)c(C)n1` showed an IC50 (HFL1 [1]) of 60 µM.
In the case of `Cc1cc(=O)n(-c2ccc(N3CCC(Nc4cccc(C(F)(F)F)c4)CC3)c(Cl)c2)c(C)n1`, the IC50 (HFL1 [1]) is reported as 60 µM.
In the case of `Cc1cc(=O)n(-c2ccc(N3CCC(Cc4ccccc4-c4ccccc4)CC3)c(Cl)c2)c(C)n1`, the IC50 (HFL1 [1]) is reported as 70 µM.
Work on `Cc1cc(=O)n(-c2ccc(N3CCC(Cc4cccc(F)c4)CC3)c(Cl)c2)c(C)n1` yielded an IC50 (HFL1 [1]) of 60 µM.
Molecule `Cc1cc(=O)n(-c2ccc(N3CCC(Cc4cccc5cccnc45)CC3)c(Cl)c2)c(C)n1` has an IC50 (HFL1 [1]) of 120 µM.
`Cc1cc(=O)n(-c2ccc(N3CCC(Cc4cccc(Cl)c4)CC3)c(Cl)c2)c(C)n1` showed an IC50 (HFL1 [1]) of 50 µM, a half-life [2] of 10.9 h and an AUC(0-t) [3] of 0.898 µg·h/mL. For the same molecule, the AUC(0-inf) [4] was 1.06 µg·h/mL, the clearance [5] was 0.95 L/h/kg and the half-life [6] was 9.6 h. The AUC(0-t) [7] was 1.75 µg·h/mL and the AUC(0-inf) [8] was 2.03 µg·h/mL.
With `Cc1cc(=O)n(-c2ccc(N3CCOCC3)c(F)c2)c(C)n1` the IC50 (HFL1 [1]) was 6540 µM, the half-life [6] was 4.3 h and the AUC(0-t) [7] was 32.6 µg·h/mL. For the same molecule, the AUC(0-inf) [8] was 33.5 µg·h/mL, the half-life [19] was 4.3 h and the AUC(0-t) [20] was 7.13 µg·h/mL. For the same molecule, the AUC(0-inf) [21] was 7.29 µg·h/mL, the clearance [22] was 0.1 L/h/kg and the Tmax [23] was 0.5 h. For the same molecule, the Cmax [24] was 4.72 µg/mL and the bioavailability [25] was 92%.
Work on `C=CCc1ccccc1OC1CCN(c2ccc(-n3c(C)nc(C)cc3=O)cc2Cl)CC1` yielded an IC50 (HFL1 [1]) of 70 µM.
Work on `Cc1cc(=O)n(-c2ccc(N3CCC(Cc4ccc(F)cc4)CC3)c(F)c2)c(C)n1` yielded an IC50 (HFL1 [1]) of 110 µM.
`Cc1cc(=O)n(-c2cnc(N3CCC(Oc4cccc(F)c4)CC3)c(Cl)c2)c(C)n1` showed an IC50 (HFL1 [1]) of 70 µM.
Molecule `Cc1cc(=O)n(-c2ccc(N3CCC(Cc4cccc(F)c4)CC3)cn2)c(C)n1` has an IC50 (HFL1 [1]) of 130 µM.

From ChEMBL document CHEMBL5136958, “The development of HEC-866 and its analogues for the treatment of idiopathic pulmonary fibrosis” (RSC Med Chem, 2021)
